For series [1], the system named is Quadruplex DNA. Description: Stabilization of AR G-quadruplex oligonucleotide in human PC3 cells assessed as down-regulation of ITGB3 mRNA expression at IC50 after 48 hrs by RT-PCR analysis. The format is cell-based. In short, it runs like this:
(§1)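 PC-3 cells (RPMI-1640, 10% fetal calf serum) exposed at an equitoxic concentration. Expression of 92 cancer-mechanism genes measured on TaqMan Arrays. Change versus untreated cells computed by 2−ΔΔCt, with RNaseP as normalizer.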

Series [2] relates to Quadruplex DNA. The experiment in a line: Stabilization of AR G-quadruplex oligonucleotide in human 22Rv1 cells assessed as up-regulation of BAX mRNA expression at IC50 after 48 hrs by RT-PCR analysis. It counts as cell-based. In short, it runs like this: (§2)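 Transcripts quantified by TaqMan real-time PCR with RNaseP as normalizer; relative quantity versus untreated cells by the 2−ΔΔCt method. Panel genes measured with a 92-gene cancer-mechanism TaqMan array.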

For another series, the system named is LNCaP. Description: Cytotoxicity against human LNCAP cells expressing androgen receptor T877A point mutant assessed as reduction in cell viability after 48 hrs by MTS assay. It counts as functional, cell-based. In short, it runs like this: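 Cells kept in RPMI-1640 with 10% fetal calf serum, 37 °C, 5% CO2. Seeded, after 24 h treated with 0.0001, 0.001, 0.01, 0.1, 1 and 10 μM compound (DMSO stocks freshly diluted in medium) for 48 h. MTS added 4 h, absorbance 490 nm; IC50 from curves of % viability inhibition versus DMSO-treated cells against log concentration.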

The subject of series [3] is Quadruplex DNA. The experiment in a line: Stabilization of AR G-quadruplex oligonucleotide in human 22Rv1 cells assessed as regulation of PTEN mRNA expression at IC50 after 48 hrs by RT-PCR analysis. The format is cell-based. A digest of the protocol: as §2
In series [4] the test system is CWR22R. Description: Synergistic cytotoxicity against human 22Rv1 cells expressing full length androgen receptor H875Y point mutant assessed as reduction in cell viability at 0.001 to 0.1 uM after 72 hrs in presence of Enzalutamide by MTS assay based CI-Fa plot analysis. The format is functional. In short, it runs like this: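 Cells in RPMI-1640 with 10% fetal calf serum were exposed to ligand (0.001−0.1 μM) plus enzalutamide (0.5−50 μM) at a fixed ratio, five concentrations, for 72 h at 37 °C, 5% CO2. Viability read by MTS absorbance at 490 nm after 4 h. Combination index computed at ED50 and ED75 by the Chou–Talalay method.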
Background: Formazan colour is commonly taken as a measure of viable cells.

For series [5], the system named is Quadruplex DNA. Description: Stabilization of AR G-quadruplex oligonucleotide in human LNCAP cells assessed as reduction in AR mRNA expression at IC50 after 48 hrs by RT-PCR analysis. The format is cell-based. A digest of the protocol: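 Cells grown in RPMI-1640 with 10% fetal calf serum, 37 °C, 5% CO2, treated at an equitoxic concentration. Transcripts quantified by TaqMan real-time RT-PCR, normalized to RNaseP, expressed as relative quantity versus untreated cells (calibrator) by the 2−ΔΔCt method.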

Series [6] has as its system Quadruplex DNA. The experiment in a line: Stabilization of AR G-quadruplex oligonucleotide in human 22Rv1 cells assessed as reduction in AR-Vs protein level by immunoblotting assay. The format is cell-based. On the technique in general: In western blotting, separated proteins are transferred to a membrane and probed.
The subject of series [7] is CWR22R. Description: Effect on JUN mRNA expression in human 22Rv1 cells at IC50 after 48 hrs by RT-PCR analysis. It counts as functional, cell-based. A digest of the protocol: as §2
The nature of series [8]: Drug uptake in human 22Rv1 cells expressing full length androgen receptor H875Y point mutant at 160 nM after 24 hrs by DAPI staining-based fluorescence microscopic analysis. The format is ADME, cell-based. The note with it: cwr22r, 0.16 µM.
In series [9] the test system is Quadruplex DNA. The experiment in a line: Stabilization of AR G-quadruplex oligonucleotide in human 22Rv1 cells assessed as reduction in AR-FL protein level by immunoblotting assay. It counts as cell-based.
In the next series the test system is PC-3. The experiment in a line: Synergistic cytotoxicity against human PC3 cells assessed as combination index for reduction in cell viability measured at ED50 Enzalutamide at 0.001 to 0.1 uM after 72 hrs by MTS assay based Chou and Talay's plot analysis.
Series [10] concerns Quadruplex DNA. The experiment in a line: Stabilization of AR G-quadruplex oligonucleotide in human PC3 cells assessed as down-regulation of MAX mRNA expression at IC50 after 48 hrs by RT-PCR analysis. The format is cell-based. In short, it runs like this: as §1
For series [11], the system named is Quadruplex DNA. The experiment in a line: Stabilization of AR G-quadruplex oligonucleotide in human DU145 cells assessed as down-regulation of MAX mRNA expression at IC50 after 48 hrs by RT-PCR analysis. The format is cell-based. A digest of the protocol:
as §2

The test system of series [12] is Quadruplex DNA. The experiment in a line: Stabilization of AR G-quadruplex oligonucleotide in human 22Rv1 cells assessed as reduction in AR mRNA expression at IC50 after 6 to 72 hrs by RT-PCR analysis. It counts as cell-based. The note with it: TDE = time-dependent effect. In short, it runs like this:
as §2

A short description of series [13]: Stabilization of AGTGAGAGTGAGAGAGAGAGTGAGAGTGAGAGTGA ssDNA (unknown origin) assessed as change in melting temperature at 16 uM after 16 hrs in presence of 100 mM K+ by CD spectra analysis. A digest of the protocol:
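CD: oligos at 4 μM final in 10 mM lithium cacodylate pH 7.4, 100 mM KCl, annealed 95 °C 5 min then 4 h room temperature; duplex from equimolar strands. Ligand 16 μM final, 16 h room temperature. Spectra 230−320 nm, 5 mm cell, two scans averaged at 20 °C, buffer-subtracted; melting from spectra 20−90 °C in 5 °C steps.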

The test system of series [14] is Quadruplex DNA. The experiment in a line: Stabilization of AR G-quadruplex oligonucleotide in human 22Rv1 cells assessed as down-regulation of ITGB3 mRNA expression at IC50 after 48 hrs by RT-PCR analysis. It counts as cell-based. A digest of the protocol:
as §2

The subject of series [15] is Quadruplex DNA. The experiment in a line: Stabilization of AR G-quadruplex oligonucleotide in human 22Rv1 cells assessed as reduction in cyclin D1 protein level at IC50 after 48 hrs by Western immunoblot assay. The format is cell-based.
In series [16] the test system is Quadruplex DNA. Description: Stabilization of 5'-FAM/3'-TAMRA labelled AR1 G-quadruplex oligonucleotide (unknown origin) assessed as change in melting temperature t1/2 at 1 uM after 16 hrs in presence of 100 mM K+ by FRET assay. It counts as nucleic-acid assay. In short, it runs like this:
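FRET melting: FAM/TAMRA dual-labelled oligos (0.25 μM) folded in 10 mM lithium cacodylate pH 7.4 with 100 mM KCl (95 °C 5 min, cooled 4 h); ligand added at 1 μM final, 16 h room temperature. FAM emission followed 30−95 °C at 1 °C/min; curves normalized 0 to 1, T1/2 at 0.5 fraction.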

Series [17] concerns Quadruplex DNA. The experiment in a line: Stabilization of AR1 template G-quadruplex DNA (unknown origin) assessed as inhibition of polymerase progression at G4 site by measuring reduction in full length amplified product using GGCAAAAAGCAGCTGCTTATATGCAG as primer at 12.5 to 200 nM after 30 mins in presence of 5'-end labeled [gamma32P]ATP by phosphorimaging based taq polymerase stop assay. It counts as nucleic-acid assay. In short, it runs like this:
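Primer 5′-labeled with [γ-32P]ATP by T4 polynucleotide kinase, 37 °C, 30 min. Labeled primer (72 nM final) annealed to template (36 nM final) in 10 mM lithium cacodylate pH 7.4, with or without 10 mM KCl, by heating at 95 °C for 5 min then slow cooling.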

The test system of series [18] is Quadruplex DNA. The experiment in a line: Stabilization of AR G-quadruplex oligonucleotide in human DU145 cells assessed as up-regulation of WNT1 mRNA expression at IC50 after 48 hrs by RT-PCR analysis. It counts as cell-based. In short, it runs like this:
as §2

The text below walks through data of ChEMBL document CHEMBL4411261, “Down-Regulation of the Androgen Receptor by G-Quadruplex Ligands Sensitizes Castration-Resistant Prostate Cancer Cells to Enzalutamide” (J Med Chem, 2018).

Active and inactive are the calls of the source. The rule behind the calls is not given here.

In general, IC50 refers to the concentration that gives 50% inhibition. Usually ΔTm stands for the change in melting temperature against a reference sample.

Regarding `CN(C)CCCn1c(=O)c2ccc3c(=O)n(CCCN(C)C)c(=O)c4c5[nH]c6ccccc6[nH]c5c(c1=O)c2c34.Cl.Cl`, the outcome in the series with Quadruplex DNA [1], with Quadruplex DNA [2], with Quadruplex DNA [3], with Quadruplex DNA [5], in the series on Quadruplex DNA [6] and in the series with Quadruplex DNA [9] was Active. The result in the series with Quadruplex DNA [10], in the series on Quadruplex DNA [11], in the series on Quadruplex DNA [14], in the series on Quadruplex DNA [15] and with Quadruplex DNA [18] was Active. Besides, in the series on LNCaP, the IC50 is 140 nM. Moreover, the CI with CWR22R [4] is less than 0.5; with PC-3, more than 1. Further, the outcome with CWR22R [7] was inactive. Also, the Drug uptake result in series [8] is “Active”. Further, in the series on Quadruplex DNA [12], the Activity result is “Tde”. Further, the ΔTm in series [13] came out at 4.7 °C; in the series on Quadruplex DNA [16], 20.5 °C. Besides, the inhibition entry in the series on Quadruplex DNA [17] was “Active”.
